≈ marks a conversion by molar mass, not a printed value.
What was measured:
[1] = Selectivity index, ratio of […] for toxicity in human A549 cells to MIC50 for antifungal activity against Aspergillus nidulans ATCC 38163; assay type: cell-based; conditions: read-out: Selectivity Index
[2] = Selectivity index, ratio of EC50 for toxicity in human A549 cells to MIC50 for antifungal activity against ITC and FLC-resistant Candida albicans ATCC MYA-90819; assay type: cell-based; conditions: read-out: Selectivity Index
In short: (§1)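 Selectivity index is the EC50 against the mammalian line (A549 or BEAS-2B) divided by the MIC against the given fungal strain.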

[3] = Selectivity index, ratio of […] for toxicity in human BEAS2B cells to MIC50 for antifungal activity against Aspergillus flavus ATCC MYA-3631; assay type: cell-based; conditions: BEAS-2B cells, read-out: Selectivity Index
[4] = Selectivity index, ratio of EC50 for toxicity in human A549 cells to MIC50 for antifungal activity against Candida glabrata ATCC 2001; assay type: cell-based; conditions: read-out: Selectivity Index; in short: as §1
[5] = Selectivity index, ratio of […] for toxicity in human BEAS2B cells to MIC50 for antifungal activity against Aspergillus terreus ATCC MYA-3633; assay type: cell-based; conditions: BEAS-2B cells, read-out: Selectivity Index
Aspergillus flavus = experiment: Antifungal activity against Aspergillus flavus ATCC MYA-3631 incubated for 48 hrs by CLSI M38-A2 protocol based method; assay type: functional; conditions: ATCC MYA-3631, 48 h, read-out: MIC100
Candida albicans [6] = experiment: Antifungal activity against Candida albicans ATCC 10231 incubated for 48 hrs by modified CLSI M27-A3 protocol based method; assay type: functional; conditions: ATCC 10231, 48 h, read-out: MIC100
In short: (§2)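 For C. albicans ATCC 10231, C. krusei ATCC 6258 and C. parapsilosis ATCC 22019, MIC-0 was read, meaning complete growth inhibition. For azole controls, MIC-2 (50% growth inhibition) was reported instead. Caspofungin and voriconazole were tested here; other controls came from earlier work.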

[7] = Selectivity index, ratio of EC50 for toxicity in human A549 cells to MIC50 for antifungal activity against ITC and FLC-susceptible Candida albicans ATCC MYA-2876; assay type: cell-based; conditions: read-out: Selectivity Index; in short: as §1
[8] = Selectivity index, ratio of […] for toxicity in human A549 cells to MIC50 for antifungal activity against Aspergillus terreus ATCC MYA-3633; assay type: cell-based; conditions: read-out: Selectivity Index
Pichia kudriavzevii = experiment: Antifungal activity against Candida krusei ATCC 6258 incubated for 48 hrs by modified CLSI M27-A3 protocol based method; assay type: functional; conditions: ATCC 6258, 48 h, read-out: MIC100; in short: as §2
[9] = Hemolytic activity in mouse erythrocytes assessed as hemolysis level at 7.8 ug/ml incubated for 1 hr at 37 degC; assay type: ADME, cell-based, Erythrocyte; conditions: read-out: Activity
In short: (§3)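 Mouse erythrocytes incubated 1 h at 37 °C with test agents over 1.95 to 125 µg/mL. Percent lysis is read for each concentration.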

[10] = Selectivity index, ratio of EC50 for toxicity in human BEAS2B cells to MIC50 for antifungal activity against Candida glabrata ATCC 2001; assay type: cell-based; conditions: BEAS-2B cells, read-out: Selectivity Index; in short: as §1
[11] = Selectivity index, ratio of EC50 for toxicity in human A549 cells to MIC50 for antifungal activity against Candida krusei ATCC 6258
Aspergillus terreus = experiment: Antifungal activity against Aspergillus terreus ATCC MYA-3633 incubated for 48 hrs by CLSI M38-A2 protocol based method; assay type: functional; conditions: ATCC MYA-3633, 48 h, read-out: MIC100
Candida albicans [12] = experiment: Antifungal activity against ITC and FLC-resistant Candida albicans ATCC MYA-1003 incubated for 48 hrs by modified CLSI M27-A3 protocol based method; assay type: functional; conditions: ATCC MYA-1003, 48 h
In short: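 Because these Candida strains show trailing growth, MIC-2 was read, meaning 50% growth inhibition. Caspofungin and voriconazole were tested here; other controls came from earlier work.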

[13] = Selectivity index, ratio of EC50 for toxicity in human A549 cells to MIC50 for antifungal activity against Candida albicans ATCC 64124; assay type: cell-based; conditions: read-out: Selectivity Index; in short: as §1
[14] = Selectivity index, ratio of EC50 for toxicity in human BEAS2B cells to MIC50 for antifungal activity against Candida albicans ATCC 64124; assay type: cell-based; conditions: BEAS-2B cells, read-out: Selectivity Index; in short: as §1
[15] = Toxicity in human BEAS2B cells assessed as reduction in cell viability incubated for 24 hrs by resazurin dye based assay; conditions: BEAS-2B cells
In short: (§4)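 Toxicity tested in the nucleated lines A549 and BEAS-2B to give EC50 values. Selectivity index is EC50 against the mammalian line divided by the MIC against a given fungal strain.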

[16] = Selectivity index, ratio of EC50 for toxicity in human BEAS2B cells to MIC50 for antifungal activity against ITC and FLC-resistant Candida albicans ATCC MYA-1003; assay type: cell-based; conditions: BEAS-2B cells, read-out: Selectivity Index; in short: as §1
in vitro = conditions: mouse, mouse erythrocytes
[17] = Hemolytic activity in mouse erythrocytes assessed as hemolysis level at 1.95 ug/ml incubated for 1 hr at 37 degC; assay type: ADME, cell-based, Erythrocyte; conditions: read-out: Activity; in short: as §3
[18] = Selectivity index, ratio of EC50 for toxicity in human A549 cells to MIC50 for antifungal activity against ITC and FLC-resistant Candida albicans ATCC MYA-1003; assay type: cell-based; conditions: read-out: Selectivity Index; in short: as §1
[19] = Hemolytic activity in mouse erythrocytes assessed as hemolysis level at 15.6 ug/ml incubated for 1 hr at 37 degC; assay type: ADME, cell-based, Erythrocyte; conditions: read-out: Activity; in short: as §3
[20] = Hemolytic activity in mouse erythrocytes assessed as hemolysis level at 31.3 ug/ml incubated for 1 hr at 37 degC; assay type: ADME, cell-based, Erythrocyte; conditions: read-out: Activity; in short: as §3
[21] = Selectivity index, ratio of EC50 for toxicity in human BEAS2B cells to MIC50 for antifungal activity against Candida krusei ATCC 6258; conditions: BEAS-2B cells
[22] = Hemolytic activity in mouse erythrocytes assessed as hemolysis level at 125 ug/ml incubated for 1 hr at 37 degC; assay type: ADME, cell-based, Erythrocyte; conditions: read-out: Activity; in short: as §3
[23] = Toxicity in human A549 cells assessed as reduction in cell viability incubated for 24 hrs by resazurin dye based assay; in short: as §4
[24] = Selectivity index, ratio of […] for toxicity in human BEAS2B cells to MIC50 for antifungal activity against Aspergillus nidulans ATCC 38163; assay type: cell-based; conditions: BEAS-2B cells, read-out: Selectivity Index
[25] = Selectivity index, ratio of EC50 for toxicity in human BEAS2B cells to MIC50 for antifungal activity against ITC and FLC-resistant Candida albicans ATCC MYA-90819; assay type: cell-based; conditions: BEAS-2B cells, read-out: Selectivity Index
In short: (§5)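 Ratio of the compound's EC50 against BEAS-2B cells to its MIC against the named C. albicans strain. […] For C. albicans strains other than ATCC 10231, trailing growth meant MIC-2 was taken, meaning 50% growth inhibition.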

[26] = Hemolytic activity in mouse erythrocytes assessed as hemolysis level at 3.9 ug/ml incubated for 1 hr at 37 degC; assay type: ADME, cell-based, Erythrocyte; conditions: read-out: Activity; in short: as §3
[27] = Selectivity index, ratio of EC50 for toxicity in human BEAS2B cells to MIC50 for antifungal activity against ITC and FLC-susceptible Candida albicans ATCC MYA-2310; assay type: cell-based; conditions: BEAS-2B cells, read-out: Selectivity Index; in short: as §5
[28] = Selectivity index, ratio of EC50 for toxicity in human BEAS2B cells to MIC100 for antifungal activity against Candida albicans ATCC 10231; assay type: cell-based; conditions: BEAS-2B cells, read-out: Selectivity Index; in short: as §1
[29] = Selectivity index, ratio of EC50 for toxicity in human A549 cells to MIC100 for antifungal activity against Candida albicans ATCC 10231; assay type: cell-based; conditions: read-out: Selectivity Index; in short: as §1

Row | SMILES | selectivity ratio [1] | selectivity ratio [2] | selectivity ratio [3] | selectivity ratio [4] | selectivity ratio [5] | MIC (Aspergillus flavus) [µM] | MIC (Candida albicans [6]) [µM] | selectivity ratio [7] | selectivity ratio [8] | MIC (Pichia kudriavzevii) [µM] | hemolysis at 1 h, 7.8 ug/ml [9] [%] | selectivity ratio [10] | selectivity ratio [11] | MIC (Aspergillus terreus) [µM] | MIC50 (Candida albicans [12]) [µM] | selectivity ratio [13] | selectivity ratio [14] | EC50 at 24 h [15] [µg/mL] | selectivity ratio [16] | hemolysis at 1 h, 62.5 ug/ml (in vitro) [%] | also measured
1 | CCCCCCC(O)(Cn1cncn1)c1ccccc1F (centres undefined) | 65 | 130 | 1 to 2 | 32 | 8 | 53.5 to 107 (≈ 15.6 to 31.3 µg/mL) | 6.7 (≈ 1.95 µg/mL) | 32 | 8 | 0.21 (≈ 0.0612 µg/mL) | 0 | 32 | 522 | 13.4 (≈ 3.9 µg/mL) | 13.4 (≈ 3.9 µg/mL) | 1 | 1 | > 31.3 | 8 | 28.8 | hemolysis at 1 h, 1.95 ug/ml [17]: 0%; selectivity ratio [18]: 8; hemolysis at 1 h, 15.6 ug/ml [19]: 0%; hemolysis at 1 h, 31.3 ug/ml [20]: 8.7%; selectivity ratio [21]: 522; hemolysis at 1 h, 125 ug/ml [22]: 85.6%; EC50 at 24 h [23]: > 31.3 µg/mL; selectivity ratio [24]: 65; selectivity ratio [25]: 130; hemolysis at 1 h, 3.9 ug/ml [26]: 0%; selectivity ratio [27]: 32; selectivity ratio [28]: 16; selectivity ratio [29]: 16
2 | CCCCCCC(O)(Cn1cncn1)c1ccc(Cl)cc1 (centres undefined) | 10 | 10 | 1 | 1 | 2 | > 102 | 6.3 (≈ 1.94 µg/mL) | 5 | 2 | 6.3 (≈ 1.94 µg/mL) | 0 | 1 | 19 | 50.7 (≈ 15.6 µg/mL) | 6.3 (≈ 1.94 µg/mL) | 1 | 1 | > 31.3 | 16 | 83.9 | hemolysis at 1 h, 1.95 ug/ml [17]: 0%; selectivity ratio [18]: 19; hemolysis at 1 h, 15.6 ug/ml [19]: 0%; hemolysis at 1 h, 31.3 ug/ml [20]: 9.5%; selectivity ratio [21]: 16; hemolysis at 1 h, 125 ug/ml [22]: 102%; EC50 at 24 h [23]: 38 µg/mL (≈ 123 µM); selectivity ratio [24]: 8; selectivity ratio [25]: 8; hemolysis at 1 h, 3.9 ug/ml [26]: 0%; selectivity ratio [27]: 1; selectivity ratio [28]: 16; selectivity ratio [29]: 19
3 | CCCCCC(O)(Cn1cncn1)c1ccc(Cl)cc1Cl (centres undefined) | 69 | 17 | 8 | 17 | 8 | 11.9 (≈ 3.91 µg/mL) | 0.73 (≈ 0.24 µg/mL) | 34 | 8 | 1.5 (≈ 0.492 µg/mL) | 0 | 16 | 69 | 11.9 (≈ 3.91 µg/mL) | 3 (≈ 0.985 µg/mL) | 17 | 16 | > 31.3 | 32 | 100 | hemolysis at 1 h, 1.95 ug/ml [17]: 0%; selectivity ratio [18]: 34; hemolysis at 1 h, 15.6 ug/ml [19]: 0%; hemolysis at 1 h, 31.3 ug/ml [20]: 90.5%; selectivity ratio [21]: 65; hemolysis at 1 h, 125 ug/ml [22]: 100%; EC50 at 24 h [23]: 33 µg/mL (≈ 101 µM); selectivity ratio [24]: 65; selectivity ratio [25]: 16; hemolysis at 1 h, 3.9 ug/ml [26]: 0%; selectivity ratio [27]: 16; selectivity ratio [28]: 130; selectivity ratio [29]: 138

Reference: ChEMBL document CHEMBL4265871, “Novel alkylated azoles as potent antifungals” (Eur J Med Chem, 2017)
